These results are taken from ChEMBL document CHEMBL1143090, “Structure-activity relationship and liver microsome stability studies of pyrrole necroptosis inhibitors” (Bioorg Med Chem Lett, 2008).

For orientation: pEC50 means −log10 of the EC50, conventionally taken in molar units. A higher pEC50 goes with a low EC50. Broadly, the half-life is the time needed for the level to fall by half in the phase considered. One may read the microsomal CLint as a measure of how fast metabolising enzymes remove a compound, apart from limits set by blood flow. Low values mean greater metabolic stability, high ones faster metabolism.

The subject of series [1] is Jurkat. In words: Inhibition of TNF-alpha-induced necroptosis in FADD-deficient human Jurkat T cells. The class given is functional, cell-based. In outline:
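FADD-deficient variant of human Jurkat T cells given 10 ng/mL human TNF-α alongside increasing test compound concentrations for 24 h. Viability read by ATP-based assay; EC50 from the concentration series.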

In series [2] the test system is Jurkat. In words: Inhibition of necroptosis in TNF-alpha-induced human Jurkat T cells assessed as cell viability at 30 uM after 24 hrs. It counts as functional, cell-based. The essentials:
(§1)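 FADD-deficient Jurkat, L929 and mouse adult lung fibroblast cells exposed 24 hr to 10 ng/mL human TNF-α and/or 100 µM zVAD.fmk, with compound at 30 µM. ATP-based viability, normalized to compound-treated cells without necroptotic stimulus (100%); N = 2, standard deviation.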

Series [3] deals with L929. Put plainly: Inhibition of necroptosis in zVAD-induced mouse L929 cells assessed as cell viability at 30 uM after 24 hrs. It counts as functional, cell-based. In outline: as §1
For series [4], the system named is L929. In words: Inhibition of necroptosis in TNF-alpha-induced mouse L929 cells assessed as cell viability at 30 uM after 24 hrs. The class given is functional, cell-based. The essentials:
as §1

For the next series, the species on record is Mus musculus. In words: Inhibition of necroptosis in zVAD-induced mouse fibroblast assessed as cell viability at 30 uM after 24 hrs. It counts as functional. The essentials:
as §1

Series [5] is described as follows: Metabolic stability assessed as half life in mouse liver microsomes. It counts as ADME, Microsome. In outline:
(§2)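 Pooled mouse liver microsomes (0.5 mg/mL protein) with 3 µM final compound and 1 mM NADPH, sampled at 0, 5, 15, 30, 60 min; no-NADPH incubation as negative control. Methanol quench, LC/MS (N=3) against internal standard; ln peak-area ratio vs time slope gives k, t1/2 = 0.693/k, CLint = V(0.693)/t1/2.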
On the technique in general: Microsomes from liver hold many membrane-bound enzymes, among them those of drug oxidation.

Series [6] is described as follows: Intrinsic clearance in mouse liver microsome. The class given is ADME. The conditions noted are these: liver microsomes. In outline:
as §2

pEC50: −log10 of the molar value. Activity calls are given as the source filed them. A value given as a limit tells only on which side of the number the result lay.

Take `CCn1c(Br)ccc1C(=O)NCc1c(F)cccc1Cl`: in the series on Jurkat [1], the pEC50 is 5.62.

In the series with Jurkat [1], `CC(NC(=O)c1cccn1C(C)C)c1c(F)cccc1Cl` (racemic) gave a pEC50 of 5.68.

As to `CC(C)n1cccc1C(=O)N[C@@H](C)c1c(F)cccc1Cl`, the pEC50 with Jurkat [1] was 6.28. This pEC50 lies 0.60 log units higher than the previous one.

As for `Cn1cc(C#N)cc1C(=O)NCc1c(F)cccc1Cl`, the pEC50 with Jurkat [1] was less than 4.70.

`CCCCC(NC(=O)c1cccn1C(C)C)c1c(F)cccc1Cl` (racemic) showed a pEC50 in the series with Jurkat [1] of less than 4.70.

In the series with Jurkat [1], `Cn1cccc1C(=O)NCc1c(F)cccc1Cl` showed a pEC50 of 6.05.

Take `CCn1c(C#N)ccc1C(=O)NCc1c(F)cccc1Cl`: in the series with Jurkat [1], the pEC50 was 5.72. This pEC50 is 0.33 log units lower than that of the compound before.

In turn, `O=C(NCc1c(F)cccc1Cl)c1cccn1Cc1ccccc1` had a pEC50 in the series with Jurkat [1] of less than 4.70.

In the case of `CC(C)n1cc(C#N)cc1C(=O)NCc1c(F)cccc1Cl`, the pEC50 in the series with Jurkat [1] is less than 4.70.

Regarding `Cn1c(Cl)ccc1C(=O)NCc1c(F)cccc1Cl`, the pEC50 in the series with Jurkat [1] was 6.13.

Regarding `CN1C(=O)C(Cc2c[nH]c3ccccc23)NC1=S` (racemic) [NECROSTATIN], the pEC50 in the series on Jurkat [1] is 7.30. Moreover, the result in the series with Jurkat [2], with L929 [3], with L929 [4] and in the series filed under Mus musculus was Active.

`Cn1c(C#N)ccc1S(=O)(=O)NCc1c(F)cccc1Cl` showed a pEC50 with Jurkat [1] of less than 4.70.

The compound `Cn1c(C#N)ccc1C(=O)NCc1c(F)cccc1Cl` had a negative-log EC50 (pEC50) with Jurkat [1] of 6.47.

In turn, `CC(C)n1cccc1C(=O)N[C@H](C)c1c(F)cccc1Cl` showed a negative-log EC50 (pEC50) with Jurkat [1] of less than 4.70.

`CN(Cc1c(F)cccc1Cl)C(=O)c1cccn1C` had a pEC50 in the series with Jurkat [1] of less than 4.70.

Consider `Cc1cc[nH]c1C(=O)NCc1c(F)cccc1Cl`, for which the pEC50 in the series with Jurkat [1] was 5.31.

In the series with Jurkat [1], `Cc1ccn(C)c1C(=O)NCc1c(F)cccc1Cl` gave a negative logarithm of the EC50 (pEC50) of less than 4.70.

Turning to `C[C@H](NC(=O)c1snnc1C1CC1)c1c(F)cccc1Cl`, in series [5], the half-life came to 0.542 h. Further, in series [6], the microsomal CLint is 42.6 µL/min/mg. Besides, the result in the series on Jurkat [2], in the series on L929 [3], in the series on L929 [4] and in the series filed under Mus musculus was Active.

`CC(c1ccccc1)n1cccc1C(=O)NCc1c(F)cccc1Cl` (centres undefined) had a negative-log EC50 (pEC50) in the series with Jurkat [1] of less than 4.70.

Turning to `Cc1ccccc1C(=O)NCc1c(F)cccc1Cl`, the half-life in series [5] amounted to 3.23 h. In series [6], this compound had an intrinsic metabolic clearance (microsomal CLint) of 7.13 µL/min/mg.

In the case of `CC(C)n1cccc1C(=O)NCc1c(F)cccc1Cl`, the pEC50 with Jurkat [1] is 6.36.

`O=C(NCc1c(F)cccc1Cl)c1ccc[nH]1` had a negative-log EC50 (pEC50) in the series on Jurkat [1] of less than 4.70.

Consider `Cc1ccn(C(C)C)c1C(=O)NCc1c(F)cccc1Cl`, for which the negative logarithm of the EC50 (pEC50) in the series on Jurkat [1] is 5.11.

In the case of `CC(C)n1c(C#N)ccc1C(=O)NCc1c(F)cccc1Cl`, in the series on Jurkat [1], the negative-log EC50 (pEC50) is 5.85.
